The results in this text go back to PubChem BioAssay.

Assay [1] can be described thus: inhibitors of TNFa-induced NFkB p65 translocation, primary screen, imaging, HUVEC, MLSMR starter and 10KST1 sets (AID 438;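 active means inhibition above 20% together with a positive visual image hit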;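 further: compound added about 3h40 before a 20 min TNFalpha stimulation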;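 on inhibition: signal is the nuclear over cytoplasmic p65 intensity ratio per well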). Particulars: HUVEC TNFa-induced p65 nuclear translocation; cell count: measured here: nuclei count (cytotoxicity indicator), at 2.08 µM; inhibition: at 2 µM, stronger effect = higher value, 0% TNFa-plus-vehicle, 100% no-TNFa wells.
Assay [2] can be described thus: inhibitors of mutant huntingtin aggregation, primary screen, imaging, exon1htt(103Q)mCFP cells, high-content imaging (AID 483;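 active means visual image review flags a hit and inhibition of aggregation exceeds 20%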;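 further: compound exposure lasted 3 days before fixation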;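 on nuclei count: percent of the per-plate median nuclei count of sample wells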). Particulars: exon1htt(103Q)mCFP cell line, aggregate imaging, at 2 µM; inhibition of aggregation: stronger effect = higher value; nuclei count: measured here: cell count, toxicity.
A short description of assay [3]: inhibitors of E-selectin induction by TNFa, primary screen, imaging, HUVEC, immunofluorescence, MLSMR starter and 10KST1 sets (AID 487;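 active means visually confirmed hit in the image check and inhibition above 20%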;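 on inhibition: signal is fraction of cell area covered by stained E-selectin grains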;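 on nuclei count: 100% = median nuclei count of all wells on the same plate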). Particulars: HUVEC TNFalpha-induced E-selectin immunofluorescence imaging, at 2 µM; inhibition: stronger effect = higher value; nuclei count: measured here: cell number, toxicity.
Assay [4] concerns the target Voltage-gated potassium channel subunit beta-2 (Rattus norvegicus) (UniProt P62483). The experiment in a line: KvBeta enzyme negative modulators, primary screen, biochemical, NADPH fluorescence (AID 622;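 active means fluorescence slope higher than the sample average by over 3 SD, cut at about -0.22 in these data, passing the limit was not always enough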;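 further: slope of raw intensity against log time taken from 70 to 1610 s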). Conditions: recombinant KvBeta, 4-cyanobenzaldehyde reduction, at 10 µM, stronger effect = higher value.
For assay [5] the target is unchanged. The experiment in a line: KvBeta positive modulators, primary screen, biochemical, NADPH fluorescence (AID 623;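 active means NADPH fluorescence slope more negative than the mean of all samples by about 3 SD, 99.7% confidence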;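 further: fluorescence intensity change per second fitted from 20 to 320 s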). Particulars: Recombinant KvBeta, NADPH fluorescence decrease slope, 10 min; at 10 µM; stronger effect = lower value.
The target of assay [6] is Muscarinic acetylcholine receptor M4 (Homo sapiens) (UniProt P08173). Kind of assay: compounds altering M4/GIRK thallium flux, either direction, primary screen, M4 allosteric agonist project, cell-based, HEK293 M4/GIRK, BTC-AM (AID 625).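 Further: thallium influx through GIRK channels coupled to M4 in HEK293 cells with BTC-AM dye.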 Conditions: at 10 µM, actives lie on both sides. In a few lines:
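Material – HEK293 cells with M4 receptor and GIRK channels · Buffer or medium – pH 7.3 thallium assay buffer · Doses – one dose, 10 µM final · Timing – cells overnight at 37 °C, BTC-AM loading 1 h, reads 2 min total · Measured by – kinetic fluorescence with BTC-AM dye · Controls – carbachol and DMSO controls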

The nature of assay [7]: inhibitors of Sendai virus-induced IRF3 signaling, primary screen, TLR/RLR signaling modifier project, cell-based, Sendai virus stimulus, luciferase, 10K MLSCN set (AID 602276;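 active means inhibition at or above 50% at 10 µM; inactive means inhibition below 50%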;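 further: firefly luciferase from ISG56 promoter only with Renilla not read in this screen; 0% = Sendai virus plus DMSO and 100% = medium plus DMSO without virus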). Conditions: HEK293 RL24 IRF3 luciferase reporter, at 10 µM, stronger effect = higher value. A general note: Reporter assays use an easily measured gene product as a stand-in for the process of interest.
The nature of assay [8]: inhibitors of poly I:C-induced TLR3 signaling, primary screen, cell-based, poly I:C stimulus, luciferase, 10K MLSCN set (AID 602277;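 active means inhibition of the reporter signal at or above 50%; inactive means inhibition below 50%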). Conditions: HEK293-TLR3 RL24 IRF3 luciferase reporter, at 10 µM, stronger effect = higher value.

SMILES strings stand for the structures. Calls of active or inactive are those of the source.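 How the source made its calls, unless noted: active means fluorescence slope after compound addition differing from the mean of all tested samples at 99.7% confidence, mostly higher but some lower; inactive means the rest.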

What is called inhibition is the drop in the measured response relative to a control, in per cent.

Muscarinic acetylcholine receptor M4 (Homo sapiens), sequence (P08173 whole entry, looked up): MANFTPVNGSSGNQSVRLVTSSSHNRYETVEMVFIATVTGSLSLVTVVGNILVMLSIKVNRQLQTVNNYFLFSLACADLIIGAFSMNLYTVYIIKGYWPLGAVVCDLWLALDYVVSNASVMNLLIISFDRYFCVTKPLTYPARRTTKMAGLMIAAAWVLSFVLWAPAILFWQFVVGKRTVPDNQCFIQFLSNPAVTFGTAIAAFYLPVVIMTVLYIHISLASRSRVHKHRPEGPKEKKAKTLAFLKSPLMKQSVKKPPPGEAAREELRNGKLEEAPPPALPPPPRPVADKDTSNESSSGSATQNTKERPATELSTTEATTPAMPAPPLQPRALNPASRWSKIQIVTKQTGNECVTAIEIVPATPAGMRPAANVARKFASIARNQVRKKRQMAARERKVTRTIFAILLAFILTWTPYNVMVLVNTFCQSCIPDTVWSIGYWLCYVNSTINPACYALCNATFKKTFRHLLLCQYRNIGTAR
Voltage-gated potassium channel subunit beta-2 (Rattus norvegicus), sequence (P62483 whole entry, looked up): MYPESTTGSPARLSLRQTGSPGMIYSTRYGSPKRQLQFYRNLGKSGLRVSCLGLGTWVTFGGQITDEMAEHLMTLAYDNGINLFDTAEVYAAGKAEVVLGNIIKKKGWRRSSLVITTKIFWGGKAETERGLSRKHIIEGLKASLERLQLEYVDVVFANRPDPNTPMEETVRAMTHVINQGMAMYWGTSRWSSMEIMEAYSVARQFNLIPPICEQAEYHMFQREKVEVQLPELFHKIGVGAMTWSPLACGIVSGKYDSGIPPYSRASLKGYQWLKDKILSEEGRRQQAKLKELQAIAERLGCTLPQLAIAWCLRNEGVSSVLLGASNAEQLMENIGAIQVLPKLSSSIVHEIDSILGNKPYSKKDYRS

Take `Cc1ccc(-n2c(Cc3cccn3C)nnc2SCC(=O)NCc2ccc3c(c2)OCO3)cc1`: in assay [1], the cell count was 567. For the same molecule, the inhibition in assay [1] is -12.9% (inactive); in assay [3] it was -53.4% (inactive); in assay [7] it was 18.7% (inactive); in assay [8], 26.7% (inactive). In addition, in assay [2], the inhibition of aggregation is -10.3% (inactive). Also, the values for the nuclei count in assay [2] and in assay [3] were 103% and 82.3%, respectively. The results for the fluorescence slope in assay [4] and in assay [6] were -0.419 (inactive) and 0.00714 (inactive), respectively. The NADPH fluorescence slope in assay [5] is 2.3e-05 (inactive).
Regarding `Cc1cnc(C(=O)Nc2ccc(N3CCOCC3)cc2)cn1`, the cell count in assay [1] is 392. In addition, the inhibition was 3% (inactive) in assay [1], 4.5% (inactive) in assay [3], -19.8% (inactive) in assay [7] and -62% (inactive) in assay [8]. Further, in assay [2], the inhibition of aggregation was -7.7% (inactive). The figures for the nuclei count in assay [2] and in assay [3] were 117% and 101%, respectively. For the same molecule, the values for the fluorescence slope in assay [4] and in assay [6] were -0.524 (inactive) and 0.00612 (inactive), respectively. For the same molecule, in assay [5], the NADPH fluorescence slope is -2.8e-05 (inactive).
As to `C/C(NC1CCCC1)=C(/C#N)C(N)=O`, the cell count in assay [1] turned out to be 396. Besides, the inhibition in assay [1] is -23.5% (inactive); in assay [3], -38.9% (inactive); in assay [7], 16.9% (inactive); in assay [8], 22.8% (inactive). For the same molecule, in assay [2], the inhibition of aggregation was -0.6% (inactive). Also, the nuclei count in assay [2] was found to be 108%; in assay [3], 144%. For the same molecule, the results for the fluorescence slope in assay [4] and in assay [6] were -0.583 (inactive) and 0.00436 (inactive), respectively. Moreover, the NADPH fluorescence slope in assay [5] was -2.4e-05 (inactive).
With `CC(C(=O)Nc1ccccc1-c1ccccc1)N1CCN(C(=O)c2ccco2)CC1` (centres undefined), the cell count in assay [1] amounted to 546. For the same molecule, the inhibition was -11.2% (inactive) in assay [1], -63.4% (inactive) in assay [3], 19.8% (inactive) in assay [7] and 33.6% (inactive) in assay [8]. In addition, the inhibition of aggregation in assay [2] is 14% (inactive). Also, the nuclei count came to 75% in assay [2] and 97.9% in assay [3]. The fluorescence slope in assay [4] is -0.395 (inactive); in assay [6], 0.00807 (inactive). Also, the NADPH fluorescence slope in assay [5] is 1.3e-05 (inactive).
Take `CCOC(=O)C1CCN(S(=O)(=O)c2cc(Cl)c(C)cc2OC)CC1`: the cell count in assay [1] turned out to be 441. Further, the inhibition in assay [1] was -9.5% (inactive); in assay [3], -41% (inactive); in assay [7] it was 19.9% (inactive); in assay [8], 38.6% (inactive). Further, the inhibition of aggregation in assay [2] was -0.9% (inactive). Moreover, the nuclei count turned out to be 109% in assay [2] and 116% in assay [3]. The figures for the fluorescence slope in assay [4] and in assay [6] were -0.587 (inactive) and 0.00585 (inactive), respectively. In addition, in assay [5], the NADPH fluorescence slope is 1.4e-05 (inactive).
As for `CC(=O)C1=C(N2CCCCC2)CCC1=O`, in assay [1], the cell count turned out to be 431. The inhibition in assay [1] was 2.3% (inactive); in assay [3], -0.5% (inactive); in assay [7] it was 8.02% (inactive); in assay [8], 11.2% (inactive). Further, in assay [2], the inhibition of aggregation is -14.9% (inactive). For the same molecule, the nuclei count in assay [2] turned out to be 100%; in assay [3], 109%. In addition, the fluorescence slope was -0.328 (inactive) in assay [4] and 0.00689 (inactive) in assay [6]. Besides, the NADPH fluorescence slope in assay [5] is -1.9e-05 (inactive).
As to `COc1ccc(-c2nnc(SCC#N)o2)cc1`, the cell count in assay [1] worked out at 333. Also, the inhibition was -8.7% (inactive) in assay [1], 24.6% (inactive) in assay [3], -8.24% (inactive) in assay [7] and -31.5% (inactive) in assay [8]. For the same molecule, the inhibition of aggregation in assay [2] is 29.7% (active). In addition, the results for the nuclei count in assay [2] and in assay [3] were 86% and 102%, respectively. Moreover, the fluorescence slope in assay [4] was -0.511 (inactive); in assay [6], 0.00472 (inactive). In assay [5], the NADPH fluorescence slope was -2.6e-05 (inactive).
Take `COc1cccc(OC)c1C(=O)n1nc(C)cc1C`: the cell count in assay [1] turned out to be 489. The inhibition in assay [1] was -18.1% (inactive); in assay [3] it was -10.8% (inactive); in assay [7], 14.5% (inactive); in assay [8] it was 4.66% (inactive). The inhibition of aggregation in assay [2] is -12.3% (inactive). For the same molecule, the nuclei count worked out at 99.8% in assay [2] and 95.6% in assay [3]. In addition, the values for the fluorescence slope in assay [4] and in assay [6] were -0.591 (inactive) and 0.00413 (inactive), respectively. In addition, the NADPH fluorescence slope in assay [5] was -3.7e-05 (inactive).
Turning to `Cc1ccc(NC(=O)CS(=O)CC(=O)NCC2CCCO2)cc1` (centres undefined), in assay [1], the cell count amounted to 515. For the same molecule, the inhibition in assay [1] is 7.1% (inactive); in assay [3], -38.7% (inactive); in assay [7], -20.7% (inactive); in assay [8], -6.01% (inactive). In assay [2], the inhibition of aggregation was 17.5% (inactive). In addition, the nuclei count was 100% in assay [2] and 117% in assay [3]. The fluorescence slope in assay [4] is -0.309 (inactive); in assay [6] it was 0.00727 (inactive). The NADPH fluorescence slope in assay [5] is 1.2e-05 (inactive).
As for `CSC1=C(C#N)C(c2ccc(C)cc2)C2=C(CCCC2=O)N1` (centres undefined), in assay [1], the cell count amounted to 322. For the same molecule, the inhibition was -15.9% (inactive) in assay [1], 17.3% (inactive) in assay [3], 8.18% (inactive) in assay [7] and 19.7% (inactive) in assay [8]. The inhibition of aggregation in assay [2] was -19.6% (inactive). Moreover, the nuclei count was found to be 100% in assay [2] and 109% in assay [3]. Besides, the figures for the fluorescence slope in assay [4] and in assay [6] were -0.557 (inactive) and 0.00661 (inactive), respectively. The NADPH fluorescence slope in assay [5] was -5.6e-05 (inactive).
For the molecule `COC(=O)c1cn(C(=O)OC)c2ccccc12`, the cell count in assay [1] came to 447. In addition, the inhibition in assay [1] was -2.7% (inactive); in assay [3], -17.8% (inactive); in assay [7] it was 13.8% (inactive); in assay [8], 10.5% (inactive). The inhibition of aggregation in assay [2] was 10.2% (inactive). Further, the nuclei count in assay [2] and in assay [3] was 108% each time. The values for the fluorescence slope in assay [4] and in assay [6] were -0.593 (inactive) and 0.00446 (inactive), respectively. Also, the NADPH fluorescence slope in assay [5] is -8.8e-05 (inactive).
For the molecule `Nc1nonc1C(=O)NCCNCc1cc(Br)ccc1OCc1ccccc1F`, the cell count in assay [1] is 422. Besides, the inhibition in assay [1] was -2.4% (inactive); in assay [3] it was -4.2% (inactive); in assay [7], -2.45% (inactive); in assay [8], -30.4% (inactive). Also, the inhibition of aggregation in assay [2] was 18.5% (inactive). The nuclei count in assay [2] worked out at 89.6%; in assay [3], 123%. Moreover, the fluorescence slope in assay [4] was -0.574 (inactive); in assay [6] it was 0.00396 (inactive). The NADPH fluorescence slope in assay [5] was -3.2e-05 (inactive).
Regarding `COc1ccc(-c2ccc(CCC(=O)O)n2NC(=O)c2cccs2)cc1`, in assay [1], the cell count came to 645. The inhibition was -3.5% (inactive) in assay [1], -35.1% (inactive) in assay [3], 2.14% (inactive) in assay [7] and 42.4% (inactive) in assay [8]. The inhibition of aggregation in assay [2] was -1.9% (inactive). Besides, the values for the nuclei count in assay [2] and in assay [3] were 108% and 131%, respectively. The fluorescence slope in assay [4] was -0.464 (inactive); in assay [6], 0.00607 (inactive). The NADPH fluorescence slope in assay [5] was -3.6e-05 (inactive).
`N#C/C(C(=O)c1ccccc1)=C1/CCCN1`: the cell count in assay [1] came out at 328. Further, the inhibition in assay [1] is 0.4% (inactive); in assay [3], -66.4% (inactive); in assay [7], 4.87% (inactive); in assay [8] it was -17.4% (inactive). Besides, the inhibition of aggregation in assay [2] was -10.6% (inactive). In addition, the nuclei count is 109% in assay [2] and 134% in assay [3]. Moreover, the results for the fluorescence slope in assay [4] and in assay [6] were -0.567 (inactive) and 0.00513 (inactive), respectively. The NADPH fluorescence slope in assay [5] is -5.4e-05 (inactive).
